Screens from PubChem.
Most compounds without a hit are left out; they make up all but 3% or so of the library.
hiPSC survival – enhancers of single-cell hiPSC survival, primary screen, ATPlite luminescence | 100% = ROCK inhibitor wells, 0% = DMSO | survival enhancement, % at 20 µM | 360,000 compounds, 0.044% hits | AID 602274, 2012; in the data active = survival enhancement above about 18%;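 note: cells exposed to compounds for 16 hours before the ATP read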
UBC13 inh – UBC13 polyubiquitin chain formation inhibitors, primary screen, biochemical, TR-FRET, uHTS | inhibition, % at 20 µM | Ubiquitin-conjugating enzyme E2 N (Homo sapiens), P61088 | 330,000 compounds, 0.47% hits | AID 485273, 2010; in the data active = inhibition above about 45%, passing the limit was not always enough
Target sequence (P61088 whole entry, looked up): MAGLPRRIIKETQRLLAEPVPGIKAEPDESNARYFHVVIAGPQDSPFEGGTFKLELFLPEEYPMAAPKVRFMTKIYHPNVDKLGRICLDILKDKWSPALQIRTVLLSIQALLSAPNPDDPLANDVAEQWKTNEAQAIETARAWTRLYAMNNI
Exocytosis inh – LAMP-1 surface exposure blockers, TALL-104 cells – cell-based, flow cytometry, MLPCN library, primary screen. inhibition, % at 10 µM. 360,000 compounds, 0.66% hits. TALL-104 LAMP-1 surface exposure; cells stimulated with thapsigargin and PMA. AID 651702, 2012;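 active = inhibition above about 55%, limit read from the data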
MIN6 prolif – inducers of MIN6 beta-cell proliferation, primary screen, ATP luminescence, uHTS. 330,000 compounds, 0.29% hits. MIN6 cells proliferation, ATPlite luminescence, 48 h; cells starved in 0.2% serum; 100% = growth in 10% serum. proliferation, % at 10 µM;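 active = compounds whose signal lies at least 3.5 SD above the mean of all wells on their plate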
MPTP inh – mitochondrial permeability transition pore inhibitors, primary screen, biochemical, isolated mouse mitochondria, absorbance | AID 602449, 2012 | inhibition, % at 10 µM | 360,000 compounds, 1.4% hits | Ca2+ swelling absorbance, 30 min;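 active = inhibition of 50% or more, scaled per plate between neutral and stimulator controls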
Apaf-1 inh – inhibitors of human Apaf-1 apoptosome, primary screen, biochemical, DEVD-Rh110 fluorescence, uHTS; Apoptotic protease-activating factor 1 (Homo sapiens), O14727; reconstituted apoptosome caspase-3 activity; inhibition, % at 20 µM; 330,000 compounds, 0.71% hits; AID 489030, 2010; active = inhibition of at least 40% at 20 µM
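Material: reconstituted apoptosome with Apaf-1, cytochrome c, caspase-9, procaspase-3, dATP. Technique: Rh110 fluorescence intensity. Buffer or medium: pH 7.5 Hepes buffer with CHAPS, BSA, DTT. Times: 30 min plus 50 min, RT.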
MPTP counter – fluorescence retest of MPTP screen hits in isolated mitochondria, single concentration; AID 624504, 2012; inhibition, % at 10 µM; shares compounds with MPTP inh; 5,000 compounds, 78% hits; membrane potential, Rhodamine 123 fluorescence; in the data active = inhibition above about 22%
MPTP abs DR – mitochondrial permeability transition pore inhibitors, dose response, biochemical, absorbance, uHTS hits. shares compounds with MPTP inh. isolated mitochondria swelling. IC50, µM. 780 compounds, 58% hits. AID 651561, 2012; in the data active = IC50 below about 20 µM
MPTP counter DR – fluorescent counter-screen in isolated mitochondria, dose response, counter-screen for MPTP inhibitor project, biochemical, fluorescence, uHTS hits; IC50, µM; isolated mitochondria counterscreen, fluorescence read-out; 780 compounds, 49% hits; shares compounds with MPTP inh; in the data active = IC50 below about 80 µM
Hits are given with their value; n = inactive; x = no result shown.

SMILES | hiPSC survival | UBC13 inh | Exocytosis inh | MIN6 prolif | MPTP inh | Apaf-1 inh | MPTP counter | others
O=C(CN1C(=O)NC2(CCCCCC2)C1=O)N1CCN(c2ccccc2)CC1 | n | n | n | n | n | n | x
O=C1CC(c2ccc(O)cc2)Oc2cc(O)cc(O)c21 (stereo not drawn) | n | n | n | n | n | n | x
CC1(C)CC(NC(=O)c2ccccc2)CC(C)(C)N1 | n | n | n | n | n | n | x
COc1cc(C(CC(=O)N2CCCC2)c2c(OC)cc(OC)c3c(-c4ccccc4)cc(=O)oc23)cc(OC)c1OC (stereo not drawn) | n | n | n | n | n | n | x
O=C1NC[C@@H](CCCCN2CCN(Cc3ccccc3)C(=O)C2=O)N(Cc2ccccc2)C1=O | n | x | n | x | n | x | x
CCCc1[nH]c2ccc(C#N)cc2c1CCC | n | n | n | n | 69 | n | 86
COc1ccc(CCNC(=O)CN(c2ccc(OC)c(OC)c2)S(=O)(=O)c2ccc(C)cc2)cc1 | n | n | n | n | n | n | x
CCCCCCC1CC(CSC(=N)N)OC1=O (stereo not drawn) | n | n | n | n | 91 | n | n | MPTP abs DR=n;MPTP counter DR=n
C=CCNC(=O)Nc1ccc(F)c(Cl)c1 | n | n | n | n | n | n | x
O=C(Nc1ccc(F)c(Cl)c1)Nc1ccc(Cl)cn1 | n | n | n | n | 87 | n | 96
CCCCCC(=O)Nc1nc(C)c(-c2csc(Nc3cc(OC)ccc3OC)n2)s1 | n | n | n | n | n | n | x
CCOc1ccc(N(CC(=O)NCCSc2ccccn2)S(C)(=O)=O)cc1 | n | n | n | n | n | n | x
Clc1ccc(C(c2ccccc2)N2CCNCC2)cc1 (stereo not drawn) | n | n | n | n | 80 | n | n | MPTP abs DR=6.7;MPTP counter DR=n
COCCNC(=S)N/N=C(\C)c1ccc(O)cc1 | n | n | n | n | n | n | x
Cc1ccc(N2C(=O)C3C4C=CC(C4)C3C2=O)cc1C (stereo not drawn) | n | n | n | n | n | n | x
O=C(CSc1nnc(CNC(=O)c2ccccc2F)o1)c1ccc(Cl)cc1 | n | n | n | n | 69 | n | n | MPTP abs DR=n;MPTP counter DR=26
COc1ccc(Cl)cc1CNC[C@H]1O[C@@H](n2cnc3c(=O)[nH]c(N)nc32)[C@H](O)[C@@H]1O | n | x | n | x | n | x | x
CCOc1ccc(Nc2c3ccccc3nc3ccccc23)cc1 | n | n | n | n | 95.5 | n | 85.3
Fc1cccc2sc(Nc3nnc(-c4ccccc4)o3)nc12 | n | n | n | n | 76 | n | 76
CCn1ccnc1CN(C)Cc1cn(-c2ccc(C)cc2)nc1-c1cccc(C)c1 | n | n | n | n | 50.9 | n | n | MPTP abs DR=n;MPTP counter DR=45.8
Cc1noc(C)c1NC(=O)N(C)C[C@H]1OCc2cn(nn2)CCCC(=O)N([C@@H](C)CO)C[C@@H]1C | n | x | n | x | n | x | x
Cc1cc2[nH]c(=O)c(=O)[nH]c2cc1S(=O)(=O)N1CCC(C)CC1 | n | n | n | n | n | n | x
O=C(C1CC1)N1CCc2cc(S(=O)(=O)NCCC3=CCCCC3)ccc21 | n | n | n | n | 62.4 | n | 46.0
CCOC(=O)C1(CCOC)CCN(Cc2cccc(OCc3ccccc3)c2)CC1 | n | n | n | n | 55 | n | n | MPTP abs DR=15;MPTP counter DR=26
CCCCn1c(=N)n(CC(O)COc2ccccc2)c2ccccc21 (stereo not drawn) | n | n | n | n | 76 | n | n | MPTP abs DR=13;MPTP counter DR=36
CC(C)(C)c1ccc(CSc2nc(N)cc(=O)[nH]2)cc1 | n | n | n | n | 67 | n | 76
